The term IC50 denotes the midpoint of a concentration-inhibition curve. For orientation: inhibition means the percentage by which the read-out fell short of the control. One may read the EC50 as the concentration that produces a half-maximal response.

One experiment deals with BGC-823. Description: Cytotoxicity against human BGC-823 cells measured after 24 to 72 hrs by MTT assay. The format is functional, cell-based. In short, it runs like this:
(§1)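 Cells were grown in RPMI 1640 with 10% FBS and penicillin/streptomycin at 37 °C, 5% CO2. They were seeded at 1×10^4 cells/well and allowed to attach for 24 h. Compounds at various concentrations were then applied for 24, 48 or 72 h (DMSO below 1.25%). MTT (5.0 mg/mL) was added 3 h before the end, formazan was dissolved in DMSO and OD was read at 570 nm. Doxorubicin served as reference. Data are mean ± SD, n=3.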

A further experiment concerns SW480. Description: Cytotoxicity against human SW480 cells measured after 24 to 72 hrs by MTT assay. The format is functional, cell-based. In short, it runs like this:
as §1
On the technique in general: Formazan colour is commonly taken as a measure of viable cells.

The test system of the next experiment is MCF7. Description: Cytotoxicity against human MCF7 cells measured after 24 to 72 hrs by MTT assay. Format: functional, cell-based. The method in brief:
as §1

The subject of the next experiment is HeLa. The experiment is described as follows: Cytotoxicity against human HeLa cells measured after 24 to 72 hrs by MTT assay. The format is functional, cell-based. The method in brief: as §1
The subject of the next experiment is A549. Description: Cytotoxicity against human A549 cells measured after 24 to 72 hrs by MTT assay. Format: functional, cell-based. In short, it runs like this:
as §1

Experiment [1] in a line: Antioxidant activity assessed as DPPH radical scavenging activity incubated for 30 mins under dark condition relative to control. Also noted: concentration or dose not given beside the values. Format: functional. The method in brief: (§2)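 Compounds at a range of concentrations were mixed with DPPH solution and kept 30 min in the dark. Absorbance was read at 517 nm. % activity = [(control A − sample A)/control A] × 100. Vitamin C and ebselen served as positive controls and DMSO as the negative control. Fold is expressed relative to vitamin C (set as 1). Values are mean ± SD of three independent experiments.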
(The DPPH test is a chemical assay of radical scavenging.)

The subject of the next experiment is DNA. The experiment is described as follows: Induction of bleomycin-dependent DNA (unknown origin) damage assessed as absorbance at 0.1 mg/ml measured after 1 hr. The format is nucleic-acid assay. In short, it runs like this:
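The bleomycin-iron/DNA mixture was incubated at 37 °C for 1 h and stopped with 0.1 M EDTA. Colour was developed with 1% TBA plus 25% HCl at 80 °C for 30 min. After ice cooling, DNA damage was read as the increase in absorbance at 532 nm. L-ascorbic acid served as the positive control.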

The nature of experiment [2]: Antioxidant activity assessed as glutathione peroxidase-like activity at 41 mM measured over 3 mins. The format is functional. In short, it runs like this:
(§3)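 GPx-like rate measured from GSH/glutathione reductase/NADPH coupling in 50 mM phosphate buffer with 0.1% Triton X-100. The compound was added from a 41 mM solution, and the reaction was started with H2O2 (0.8 mM). A340 was followed for 3 min and expressed as ΔA/min. Values were corrected for the H2O2 + GSH background, and for the compound's own absorbance if coloured. Ebselen (41 mM) served as reference.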

Experiment [3] in a line: Antioxidant activity assessed as glutathione peroxidase-like activity at 41 mM measured over 3 mins relative to ebselen glutathione peroxidase-like activity. Format: functional. In short, it runs like this:
as §3

The target in experiment [4] is T1, Thioredoxin reductase 1, cytoplasmic (Rattus norvegicus, UniProt O89049).
T1 sequence (O89049 whole entry): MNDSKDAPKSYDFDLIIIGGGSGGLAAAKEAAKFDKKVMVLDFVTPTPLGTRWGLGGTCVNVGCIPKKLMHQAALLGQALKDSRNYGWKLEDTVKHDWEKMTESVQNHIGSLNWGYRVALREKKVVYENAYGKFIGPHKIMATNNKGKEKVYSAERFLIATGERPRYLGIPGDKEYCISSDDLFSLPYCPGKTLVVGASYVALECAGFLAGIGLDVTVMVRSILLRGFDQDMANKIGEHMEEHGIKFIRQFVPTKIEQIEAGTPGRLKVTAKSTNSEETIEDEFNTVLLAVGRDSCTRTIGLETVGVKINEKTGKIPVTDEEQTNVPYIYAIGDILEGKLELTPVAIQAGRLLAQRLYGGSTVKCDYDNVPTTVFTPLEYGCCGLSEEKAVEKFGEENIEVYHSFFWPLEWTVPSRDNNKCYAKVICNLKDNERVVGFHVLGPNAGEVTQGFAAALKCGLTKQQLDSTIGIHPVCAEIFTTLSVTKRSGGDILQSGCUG
The experiment is described as follows: Inhibition of rat TrxR1 using DTNB as substrate preincubated for 15 mins followed by substrate addition and measured for 20 mins by colorimetric method. The method in brief:
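Rat TrxR1 (5 nM) was used in 100 mM potassium phosphate pH 7.0 with 1 mM EDTA, 0.1 mg/ml BSA and 0.2 mM NADPH. […] DTNB was then added and the A412 increase was monitored for 20 min.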

A short description of experiment [5]: Potency index, ratio of test compound to vitamin C antioxidant activity assessed as DPPH radical scavenging activity incubated for 30 mins under dark condition. Format: functional. In short, it runs like this:
as §2

Each structure is given as a SMILES string. Activity calls are given as the source filed them. The rule behind the calls is not given here. Some results are limits rather than exact numbers.

On to `CC(=O)Oc1ccccc1C(=O)NCc1ccc(-n2[se]c3ccccc3c2=O)cc1`, for which the IC50 in the experiment on BGC-823 amounted to 2.4 µM; in the experiment on SW480, 2.8 µM; with MCF7 it was 1.5 µM; in the experiment on HeLa, 1.7 µM; in the experiment on A549 it was 2.1 µM. For the same compound, the inhibition in experiment [1] was determined as 57.3%. Also, the Activity in the experiment with DNA is 108. Moreover, the result in experiment [2] was Active. Also, in [3], the fold change (FC) is below 3. For the same compound, in experiment [4], the EC50 was 8.8 µM. The Ratio in [5] worked out at 0.5.

On to `CC(=O)Oc1ccccc1C(=O)NCCn1[se]c2ccccc2c1=O`, for which the half-inhibitory concentration (IC50) amounted to 11.4 µM in the experiment on BGC-823; 14.2 µM with SW480; 14.5 µM with MCF7; 12.7 µM in the experiment on HeLa; 10.6 µM in the experiment on A549. Moreover, in experiment [1], the inhibition stood at 41.4%. Also, the Activity in the experiment with DNA stood at 91.4. Moreover, the result in experiment [2] was Active. The compound further displayed an EC50 in experiment [4] of 21.4 µM. In addition, the Ratio in [5] was determined as 0.4.

`CC(C(=O)NCCn1[se]c2ccccc2c1=O)c1cccc(C(=O)c2ccccc2)c1` (stereo unspecified): the IC50 in the experiment on BGC-823 was 13.6 µM; in the experiment with SW480, 14.6 µM; with MCF7 it was 10.3 µM; with HeLa it was 11.3 µM; in the experiment on A549, 15.6 µM. Further, the inhibition in [1] was determined as 33.3%. The Activity with DNA came out at 87.6. For the same compound, in experiment [2], the result was Active. Moreover, the EC50 in experiment [4] came out at 23.6 µM. Moreover, the Ratio in experiment [5] was 0.3.

Consider `CC1=C(CC(=O)NCCn2[se]c3ccccc3c2=O)c2cc(F)ccc2/C1=C\c1ccc([S+](C)[O-])cc1` (stereo unspecified), for which the IC50 is 16.6 µM in the experiment with BGC-823; 10.4 µM in the experiment on SW480; 14.4 µM with MCF7; 11.3 µM in the experiment with HeLa; 13.3 µM in the experiment with A549. Also, the inhibition in experiment [1] was determined as 29%. The Activity in the experiment on DNA came out at 68.4. Further, in [2], the result was Active. The same compound had an EC50 in [4] of 27 µM. Further, the Ratio in experiment [5] turned out to be 0.3.

Take `COc1ccc2cc(C(C)C(=O)NCCn3[se]c4ccccc4c3=O)ccc2c1` (stereo unspecified): the IC50 is 13.5 µM with BGC-823; 15.7 µM in the experiment on SW480; 16.5 µM with MCF7; 8.8 µM with HeLa; 14.7 µM with A549. Besides, the inhibition in [1] amounted to 28.6%. In the experiment on DNA, the Activity was found to be 123. For the same compound, the result in experiment [2] was Active. In experiment [4], this compound displayed a concentration for a half-maximal effect (EC50) of 28.4 µM. In addition, the Ratio in experiment [5] is 0.3.

Take `COc1ccc2cc(C(C)C(=O)NCc3ccc(-n4[se]c5ccccc5c4=O)cc3)ccc2c1` (stereo unspecified): the IC50 stood at 13.5 µM in the experiment with BGC-823; 7.4 µM in the experiment with SW480; 13.8 µM in the experiment with MCF7; 9.7 µM in the experiment with HeLa; 11.4 µM in the experiment with A549. For the same compound, in experiment [1], the inhibition stood at 68.6%. Moreover, the Activity in the experiment with DNA stood at 82.8. In addition, the result in experiment [2] was Active. The EC50 in [4] was found to be 14.6 µM. Besides, the Ratio in experiment [5] is 0.7.

The values are drawn from ChEMBL document CHEMBL5625186, “Synthesis, cytotoxicity, antioxidant activity and molecular modeling of new NSAIDs-EBS derivatives” (Eur J Med Chem, 2023).
